{"source": "ChEMBL document CHEMBL5032510", "about": "“Identification of Novel Fused Heteroaromatics-Based MALT1 Inhibitors by High-Throughput Screening to Treat B Cell Lymphoma” (J Med Chem, 2021)", "key": {"[1]": {"test": "Clearance in CD-1 mouse at 1 mg/kg, iv by LC-MS/MS analysis", "format": "ADME, organism-based", "settings": "in vivo", "how_it_was_run": "(§1)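 Compound formulated in 5% DMSO + 5% Tween-80 in 90% saline and given to male ICR (CD-1) mice (n = 9) at 10 mg/kg po, 1 mg/kg ip or 1 mg/kg iv. Blood was drawn via the jugular vein at set time points and held on ice. Plasma was separated by centrifugation and stored at −80 °C before PK parameters were derived.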"}, "[2]": {"tested_on": "TMD8", "test": "Antiproliferative activity against human TMD8 cells assessed as inhibition of cell growth incubated for 72 hrs by Celltiter-Glo luminescent assay", "format": "functional", "how_it_was_run": "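Exponentially growing cells were seeded at 1 × 10⁴ per 100 μL. HBL-1 and TMD8 were kept in RPMI with 10% FBS, 2 mM glutamine and 10 mM HEPES; OCI-LY1 in Iscove's medium with 20% FBS; all at 37 °C and 5% CO2. Cells were exposed to DMSO or 2-fold serial dilutions from 100 μM for 72 h, in triplicate on one plate. CellTiter-Glo luminescence was read after 1 h. Growth inhibition was calculated against control, accounting for initial cell number, and GI50 was fitted.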"}, "[3]": {"test": "Induction of apoptosis in human HBL1 cells assessed as viable cells at 5 uM measured after 24 hrs by Annexin V-FITC/ Propidium iodide staining based flow cytometry (reference value: 88.1%)", "format": "functional", "settings": "read-out: Activity"}, "[4]": {"test": "Induction of apoptosis in human HBL1 cells assessed as early apoptotic cells at 2 uM measured after 24 hrs by Annexin V-FITC/ Propidium iodide staining based flow cytometry (reference value: 4.85%)", "format": "functional"}, "[5]": {"test": "Induction of apoptosis in human HBL1 cells assessed as early apoptotic cells at 5 uM measured after 24 hrs by Annexin V-FITC/ Propidium iodide staining based flow cytometry (reference value: 4.85%)", "format": "functional"}, "[6]": {"test": "Induction of apoptosis in human HBL1 cells assessed as late apoptotic cells at 2 uM measured after 24 hrs by Annexin V-FITC/ Propidium iodide staining based flow cytometry (reference value: 4.77%)", "format": "functional"}, "[7]": {"test": "Induction of apoptosis in human HBL1 cells assessed as late apoptotic cells at 5 uM measured after 24 hrs by Annexin V-FITC/ Propidium iodide staining based flow cytometry (reference value: 4.77%)", "format": "functional"}, "[8]": {"test": "Induction of apoptosis in human HBL1 cells assessed as dead cells at 5 uM measured after 24 hrs by Annexin V-FITC/ Propidium iodide staining based flow cytometry (reference value: 2.32%)", "format": "functional"}, "[9]": {"tested_on": "TMD8", "test": "Induction of apoptosis in human TMD8 cells assessed as early apoptotic cells at 2 uM measured after 24 hrs by Annexin V-FITC/ Propidium iodide staining based flow cytometry (reference value: 6.97%)", "format": "functional"}, "[10]": {"tested_on": "TMD8", "test": "Induction of apoptosis in human TMD8 cells assessed as late apoptotic cells at 2 uM measured after 24 hrs by Annexin V-FITC/ Propidium iodide staining based flow cytometry (reference value: 2.19%)", "format": "functional"}, "[11]": {"tested_on": "TMD8", "test": "Induction of apoptosis in human TMD8 cells assessed as late apoptotic cells at 10 uM measured after 24 hrs by Annexin V-FITC/ Propidium iodide staining based flow cytometry (reference value: 2.19%)", "format": "functional"}, "[12]": {"tested_on": "OCI-Ly1", "test": "Induction of apoptosis in human OCI-Ly1 cells assessed as early apoptotic cells at 2 uM measured after 24 hrs by Annexin V-FITC/ Propidium iodide staining based flow cytometry (reference value: 1.29%)", "format": "functional"}, "[13]": {"tested_on": "OCI-Ly1", "test": "Induction of apoptosis in human OCI-Ly1 cells assessed as early apoptotic cells at 10 uM measured after 24 hrs by Annexin V-FITC/ Propidium iodide staining based flow cytometry (reference value: 1.29%)", "format": "functional"}, "[14]": {"tested_on": "OCI-Ly1", "test": "Induction of apoptosis in human OCI-Ly1 cells assessed as late apoptotic cells at 2 uM measured after 24 hrs by Annexin V-FITC/ Propidium iodide staining based flow cytometry (reference value: 0.548%)", "format": "functional"}, "[15]": {"tested_on": "HBL1", "test": "Induction of apoptosis in human HBL1 cells assessed as increase in cleaved caspase 3 level measured after 12 hrs by Western blot analysis", "format": "functional, cell-based", "how_it_was_run": "(§2)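 HBL1, TMD8 or OCI-LY1 cells were exposed to DMSO or compound for 12 h. Cleaved PARP and caspase-3 were probed by western blot with HRP-conjugated secondary antibodies and chemiluminescent detection. Each lane held 20−75 μg total protein.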"}, "[16]": {"tested_on": "TMD8", "test": "Induction of apoptosis in human TMD8 cells assessed as increase in cleaved PARP level measured after 12 hrs by Western blot analysis", "format": "functional, cell-based", "how_it_was_run": "as §2"}, "[17]": {"tested_on": "TMD8", "test": "Induction of apoptosis in human TMD8 cells assessed as increase in cleaved caspase 3 level measured after 12 hrs by Western blot analysis", "format": "functional, cell-based", "how_it_was_run": "as §2"}, "[18]": {"tested_on": "OCI-Ly1", "test": "Induction of apoptosis in human OCI-Ly1 cells assessed as increase in cleaved PARP level at 2 to 5 uM measured after 12 hrs by Western blot analysis", "format": "functional, cell-based", "settings": "dose 2-5 µM", "how_it_was_run": "as §2"}, "[19]": {"tested_on": "OCI-Ly1", "test": "Induction of apoptosis in human OCI-Ly1 cells assessed as increase in cleaved caspase 3 level at 2 to 5 uM measured after 12 hrs by Western blot analysis", "format": "functional, cell-based", "settings": "dose 2-5 µM", "how_it_was_run": "as §2"}, "[20]": {"target": "T1, Nuclear factor NF-kappa-B complex (Homo sapiens) (UniProt Q00653+P19838+Q04206)", "T1 sequence (P19838 whole entry, looked up)": "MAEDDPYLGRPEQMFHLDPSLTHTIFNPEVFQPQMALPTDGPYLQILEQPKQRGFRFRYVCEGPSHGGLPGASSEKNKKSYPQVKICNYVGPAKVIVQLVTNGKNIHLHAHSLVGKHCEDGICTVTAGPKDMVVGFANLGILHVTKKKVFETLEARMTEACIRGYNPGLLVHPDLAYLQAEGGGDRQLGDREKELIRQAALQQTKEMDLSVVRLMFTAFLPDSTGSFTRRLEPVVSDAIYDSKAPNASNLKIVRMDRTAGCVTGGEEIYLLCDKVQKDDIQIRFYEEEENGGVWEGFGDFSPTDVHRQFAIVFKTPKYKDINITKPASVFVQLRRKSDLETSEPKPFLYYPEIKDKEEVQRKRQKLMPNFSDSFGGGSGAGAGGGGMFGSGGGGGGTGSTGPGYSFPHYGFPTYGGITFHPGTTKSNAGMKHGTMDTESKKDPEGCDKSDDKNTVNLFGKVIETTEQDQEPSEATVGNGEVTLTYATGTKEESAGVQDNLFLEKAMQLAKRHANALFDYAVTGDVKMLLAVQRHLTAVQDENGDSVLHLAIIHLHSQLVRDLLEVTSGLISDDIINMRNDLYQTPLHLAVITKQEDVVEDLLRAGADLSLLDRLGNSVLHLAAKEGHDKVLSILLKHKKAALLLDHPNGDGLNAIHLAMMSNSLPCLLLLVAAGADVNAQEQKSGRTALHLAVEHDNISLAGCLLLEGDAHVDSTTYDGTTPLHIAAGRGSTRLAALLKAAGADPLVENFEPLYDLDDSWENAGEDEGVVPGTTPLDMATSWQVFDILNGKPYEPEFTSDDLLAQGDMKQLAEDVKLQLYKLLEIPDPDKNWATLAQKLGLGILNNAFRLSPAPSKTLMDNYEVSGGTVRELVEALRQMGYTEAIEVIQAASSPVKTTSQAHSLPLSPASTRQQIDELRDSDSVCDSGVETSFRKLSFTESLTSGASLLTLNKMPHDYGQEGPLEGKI", "T1 sequence (Q00653 whole entry, looked up)": "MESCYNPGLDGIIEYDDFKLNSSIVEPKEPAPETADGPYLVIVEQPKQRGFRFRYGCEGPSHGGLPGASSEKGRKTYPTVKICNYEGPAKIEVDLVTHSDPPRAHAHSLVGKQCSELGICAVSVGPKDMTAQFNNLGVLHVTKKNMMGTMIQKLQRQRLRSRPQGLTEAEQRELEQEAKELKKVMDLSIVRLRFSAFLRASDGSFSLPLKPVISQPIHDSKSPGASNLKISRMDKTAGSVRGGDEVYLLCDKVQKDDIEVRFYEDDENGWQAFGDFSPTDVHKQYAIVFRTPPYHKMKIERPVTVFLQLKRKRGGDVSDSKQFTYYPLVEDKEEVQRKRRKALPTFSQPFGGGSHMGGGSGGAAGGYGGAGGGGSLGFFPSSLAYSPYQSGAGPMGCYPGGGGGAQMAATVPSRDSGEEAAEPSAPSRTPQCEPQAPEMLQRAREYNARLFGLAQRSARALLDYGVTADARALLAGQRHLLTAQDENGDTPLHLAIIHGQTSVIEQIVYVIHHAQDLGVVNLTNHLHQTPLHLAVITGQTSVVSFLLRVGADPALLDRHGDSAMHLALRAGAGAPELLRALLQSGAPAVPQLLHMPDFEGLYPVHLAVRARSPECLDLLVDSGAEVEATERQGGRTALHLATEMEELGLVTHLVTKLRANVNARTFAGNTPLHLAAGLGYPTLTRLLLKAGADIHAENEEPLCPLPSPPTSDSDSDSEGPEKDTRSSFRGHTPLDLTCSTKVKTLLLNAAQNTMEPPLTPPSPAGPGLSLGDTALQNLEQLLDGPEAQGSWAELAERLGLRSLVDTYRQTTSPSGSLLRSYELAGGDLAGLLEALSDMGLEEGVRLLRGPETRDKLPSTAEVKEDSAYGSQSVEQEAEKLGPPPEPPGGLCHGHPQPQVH", "T1 sequence (Q04206 whole entry, looked up)": "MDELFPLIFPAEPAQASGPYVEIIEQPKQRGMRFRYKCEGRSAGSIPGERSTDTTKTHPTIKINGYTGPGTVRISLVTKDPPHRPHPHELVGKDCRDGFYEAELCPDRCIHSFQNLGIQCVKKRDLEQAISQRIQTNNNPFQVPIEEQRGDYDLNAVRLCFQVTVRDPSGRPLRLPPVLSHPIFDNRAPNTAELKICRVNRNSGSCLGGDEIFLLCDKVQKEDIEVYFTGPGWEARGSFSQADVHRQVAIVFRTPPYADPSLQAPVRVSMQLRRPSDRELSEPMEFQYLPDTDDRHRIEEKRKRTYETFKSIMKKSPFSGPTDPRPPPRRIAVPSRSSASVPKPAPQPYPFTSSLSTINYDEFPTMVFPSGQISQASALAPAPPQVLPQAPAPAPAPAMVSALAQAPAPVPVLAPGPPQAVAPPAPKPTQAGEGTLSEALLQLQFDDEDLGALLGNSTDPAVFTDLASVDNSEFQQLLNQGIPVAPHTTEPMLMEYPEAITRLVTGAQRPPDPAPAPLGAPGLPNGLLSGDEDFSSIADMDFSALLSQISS", "test": "Inhibition of NF-kappaB signalling in human HBL1 cells assessed as reduction in phosphorylation of IkappaB-alpha at 8 uM preincubated for 30 mins followed by proteosome inhibitor MG-132 addition and measured after 2 hrs by Western blot analysis", "format": "cell-based", "settings": "time 2.5 hrs", "how_it_was_run": "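HBL1 cells were pretreated with compound (4 and 8 μM) for 30 min, then given 10 μM MG-132 for 2 h. Phospho-IκBα, IκBα and RelB were probed by western blot, with β-actin as loading control. Each lane held 20−75 μg total protein, with chemiluminescent detection.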"}, "[21]": {"target": "T1, Nuclear factor NF-kappa-B complex (Homo sapiens)", "test": "Inhibition of NF-kappab signaling in human TMD8 cells assessed as reduction in phosphorylation of IkappaB-alpha at 8 uM preincubated for 30 mins followed by MG-132 addition and measured after 2 hrs by Western blot analysis", "format": "cell-based", "settings": "time 2.5 hrs", "how_it_was_run": "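HBL1, TMD8 and OCI-LY1 cells pretreated 30 min with inhibitor (4 and 8 μM), then given 10 μM proteasome inhibitor MG-132 for 2 h. Lysates (20−75 μg protein) run on SDS-PAGE, blotted to PVDF and probed for RelB, IκBα and phospho-IκBα, with β-actin as loading control; HRP secondary, chemiluminescence detection.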"}, "[22]": {"test": "Induction of apoptosis in human HBL1 cells assessed as late apoptosis at 10 uM measured after 24 hrs by Annexin V-FITC/ Propidium iodide staining based flow cytometry (reference value: 4.77%)", "format": "functional"}, "[23]": {"test": "Half life in CD-1 mouse at 1 mg/kg, iv by LC-MS/MS analysis", "format": "ADME, organism-based", "settings": "in vivo", "how_it_was_run": "as §1"}, "[24]": {"test": "Tmax in CD-1 mouse at 1 mg/kg, ip by LC-MS/MS analysis", "format": "ADME, organism-based", "settings": "in vivo", "how_it_was_run": "(§3)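 Male ICR (CD-1) mice (n = 9). Compound formulated in 5% DMSO + 5% Tween-80 in 90% saline and dosed 10 mg/kg po, 1 mg/kg ip or 1 mg/kg iv. Blood drawn from the jugular vein at set time points and held on ice. Plasma separated by centrifugation and stored at −80 °C before parameter derivation.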"}, "[25]": {"test": "MRT (0 to t) in CD-1 mouse at 10 mg/kg, po by LC-MS/MS analysis", "format": "ADME, organism-based", "settings": "in vivo", "how_it_was_run": "as §3"}, "[26]": {"test": "Oral bioavailability in CD-1 mouse at 10 mg/kg by LC-MS/MS analysis", "format": "ADME, organism-based", "settings": "in vivo", "how_it_was_run": "as §3"}}, "note": "The source made the active and inactive calls. No cut-off for these calls is given here."}
{"smiles": "COc1ccc(OC)c(NC(=O)c2sc(=S)n(-c3ccc(C(F)(F)F)cc3)c2NC(=O)CCl)c1", "values": [{"measurement": "clearance", "setting": "[1]", "value": 14.1, "unit": "mL/min/kg"}, {"measurement": "GI50", "setting": "[2]", "value": 400, "unit": "nM"}, {"measurement": "viability at 5 µM", "setting": "[3]", "value": 38.8, "unit": "%"}, {"measurement": "Activity", "setting": "[4]", "value": 6.78, "unit": "%"}, {"measurement": "Activity", "setting": "[5]", "value": 42.1, "unit": "%"}, {"measurement": "Activity", "setting": "[6]", "value": 5.5, "unit": "%"}, {"measurement": "Activity", "setting": "[7]", "value": 17.3, "unit": "%"}, {"measurement": "Activity", "setting": "[8]", "value": 1.8, "unit": "%"}, {"measurement": "Activity", "setting": "[9]", "value": 8, "unit": "%"}, {"measurement": "Activity", "setting": "[10]", "value": 2.54, "unit": "%"}, {"measurement": "Activity", "setting": "[11]", "value": 42.7, "unit": "%"}, {"measurement": "Activity", "setting": "[12]", "value": 1.87, "unit": "%"}, {"measurement": "Activity", "setting": "[13]", "value": 2.65, "unit": "%"}, {"measurement": "Activity", "setting": "[14]", "value": 0.688, "unit": "%"}, {"measurement": "Activity", "setting": "[15]", "value": "Dose-Dependent Effect"}, {"measurement": "Activity", "setting": "[16]", "value": "Dose-Dependent Effect"}, {"measurement": "Activity", "setting": "[17]", "value": "Dose-Dependent Effect"}, {"measurement": "Activity", "setting": "[18]", "value": "inactive"}, {"measurement": "Activity", "setting": "[19]", "value": "inactive"}, {"measurement": "inhibition", "setting": "[20]", "value": "Active"}, {"measurement": "inhibition", "setting": "[21]", "value": "Active"}, {"measurement": "Activity", "setting": "[22]", "value": 35, "unit": "%"}, {"measurement": "half-life", "setting": "[23]", "value": 4.6, "unit": "h"}, {"measurement": "Tmax", "setting": "[24]", "value": 0.35, "unit": "h"}, {"measurement": "MRT last", "setting": "[25]", "value": 5.62, "unit": "h"}, {"measurement": "bioavailability", "setting": "[26]", "value": 110, "unit": "%"}]}
